Data set [1] concerns Homo sapiens. The experiment in a line: Toxicity in patient infected with chloroquine-resistant Plasmodium vivax assessed as occurrence of anemia at total dose of 30 mg/kg administered as three daily doses measured 28 days post dose. Particulars: in vivo, 672 h.
Data set [2] deals with Plasmodium vivax. Briefly: Antimalarial activity against chloroquine-resistant Plasmodium vivax infected in human assessed as clearance of peripheral parasitemia at total dose of 30 mg/kg administered as three daily doses measured within 24 hrs post dose. It counts as functional. The procedure, abridged:
(§1)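 Oral amodiaquine 30 mg base/kg total, given as three daily doses. For children, the tablet was crushed and given as a suspension in water. Primaquine […] for 14 days was withheld until day 28 if there was no G6PD deficiency.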

For data set [3], the system named is Homo sapiens. The experiment in a line: Toxicity in patient infected with chloroquine-resistant Plasmodium vivax assessed as occurrence of anemia at total dose of 30 mg/kg administered as three daily doses measured 7 days post dose. The data set is classed as organism-based. On the set-up: dose 30 mg/kg. The conditions noted are these: in vivo, 168 h. The procedure, abridged: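 Patients received oral amodiaquine 30 mg base/kg split over three daily doses, with 60-min observation after each dose. Children were given crushed tablet in water. Anemia was defined as hemoglobin <10 g/dl. Primaquine was deferred to day 28.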

Data set [4] concerns Plasmodium vivax. The experiment in a line: Antimalarial activity against chloroquine-Resistant Plasmodium vivax infected in human assessed as parasite recurrence rate at total dose of 30 mg/kg administered as three daily doses measured on day 28 post dose. It counts as functional. A digest of the protocol:
as §1

For data set [5], the system named is Plasmodium vivax. Briefly: Antimalarial activity against chloroquine-resistant Plasmodium vivax by Giemsa staining. It counts as functional, organism-based. The procedure, abridged: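 Ex vivo P. vivax isolates came from clinic outpatients with parasitemia >5,000 μl−1 and were tested with a modified WHO microtest. Incubation ran until the drug-free control reached ≥40% schizonts. Giemsa-stained thick smears from each well were read for schizonts per 200 asexual parasites and normalized to control. IC50 was derived by nonlinear regression.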

Data set [6] concerns Homo sapiens. The experiment in a line: Toxicity in patient infected with chloroquine-resistant Plasmodium vivax assessed as occurrence of vomiting at total dose of 30 mg/kg administered as three daily doses measured […]. The data set is classed as organism-based. On the set-up: dose 30 mg/kg. Particulars: in vivo. A digest of the protocol:
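Three daily oral doses of amodiaquine, 30 mg base/kg total, were given under observation for 60 min. Patients who vomited were withdrawn and retreated with oral quinine. Children received crushed tablet suspended in water.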

In data set [7] the test system is Plasmodium vivax. The experiment in a line: Antimalarial activity against chloroquine-resistant Plasmodium vivax infected in human assessed as clearance of peripheral parasitemia at total dose of 30 mg/kg administered as three daily doses measured 48 hrs post dose. It counts as functional. A digest of the protocol:
as §1

Data set [8] relates to Homo sapiens. The experiment in a line: Toxicity in human infected with chloroquine-Resistant Plasmodium vivax assessed as occurrence of nausea at total dose of 30 mg/kg administered as three daily doses. More on the design: dose 30 mg/kg. The conditions noted are these: in vivo. It counts as organism-based. The procedure, abridged:
as §1

SMILES strings stand for the structures.

In the case of `CCN(CC)Cc1cc(Nc2ccnc3cc(Cl)ccc23)ccc1O.Cl`, the Activity entry in the data set with Homo sapiens [1] is recorded as “Non-toxic”; in the data set with Plasmodium vivax [2] it was 52%; with Homo sapiens [3], 30%; in the data set on Plasmodium vivax [4] it was 22.8%; in the data set with Homo sapiens [6], 4.6%; in the data set with Plasmodium vivax [7], 91%. Besides, in the data set with Homo sapiens [8], the Activity stood at 4.5%. This molecule had an IC50 with Plasmodium vivax [5] of 11.3 nM.
Turning to `C[C@H]1[C@H](OC(=O)CCC(=O)O)O[C@@H]2O[C@@]3(C)CC[C@H]4[C@H](C)CC[C@@H]1[C@@]24OO3` [ARTESUNATE], the IC50 with Plasmodium vivax [5] was 1.29 nM.
As to `CCN(CC)CCCC(C)Nc1ccnc2cc(Cl)ccc12` (stereo not drawn) [CHLOROQUINE], the IC50 with Plasmodium vivax [5] was 52.7 nM.
Same read-out and setting: as for `CCCCN(CCCC)CC(O)c1cc(Cl)cc2c1-c1ccc(Cl)cc1/C2=C/c1ccc(Cl)cc1` (stereo not drawn) [LUMEFANTRINE], the figure is 16 nM; as for `OC(c1cc(C(F)(F)F)nc2c(C(F)(F)F)cccc12)C1CCCCN1` (stereo not drawn) [MEFLOQUINE], 8.2 nM.
On the same count and under the same terms, under `Clc1ccc2c(N3CCN(CCCN4CCN(c5ccnc6cc(Cl)ccc56)CC4)CC3)ccnc2c1` [PIPERAQUINE] stands 17.5 nM.

The values above are taken from ChEMBL document CHEMBL1649127, “In vivo and in vitro efficacy of amodiaquine monotherapy for treatment of infection by chloroquine-resistant Plasmodium vivax” (Antimicrob Agents Chemother, 2009).
